Measurements reported in ChEMBL document CHEMBL3352173, “Optimization of pyrrolamide topoisomerase II inhibitors toward identification of an antibacterial clinical candidate (AZD5099)” (J Med Chem, 2014).
In brackets after ≈: the same amount, converted by molar mass.

What was measured:
[1] = Bioavailability in Wistar rat at 10 mg/kg, […]; assay type: ADME, organism-based; conditions: in vivo
Haemophilus influenzae = test: Antimicrobial activity against Haemophilus influenzae by broth microdilution/CLSI method; assay type: functional
Streptococcus pneumoniae = test: Antibacterial activity against Streptococcus pneumoniae by broth microdilution/CLSI method; assay type: functional
[2] = Percentage unbound in rat plasma; assay type: ADME, cell-free
[3] = Octanol-phosphate buffer distribution coefficient, log D of the compound at pH 7.4 by shake flask method; assay type: physicochemical
[4] = target: T1, ATP-binding cassette sub-family C member 2 (Homo sapiens, UniProt Q92887); test: Stimulation of ATPase activity of human MRP2 assessed as inorganic phosphate
T1 sequence (Q92887 whole entry): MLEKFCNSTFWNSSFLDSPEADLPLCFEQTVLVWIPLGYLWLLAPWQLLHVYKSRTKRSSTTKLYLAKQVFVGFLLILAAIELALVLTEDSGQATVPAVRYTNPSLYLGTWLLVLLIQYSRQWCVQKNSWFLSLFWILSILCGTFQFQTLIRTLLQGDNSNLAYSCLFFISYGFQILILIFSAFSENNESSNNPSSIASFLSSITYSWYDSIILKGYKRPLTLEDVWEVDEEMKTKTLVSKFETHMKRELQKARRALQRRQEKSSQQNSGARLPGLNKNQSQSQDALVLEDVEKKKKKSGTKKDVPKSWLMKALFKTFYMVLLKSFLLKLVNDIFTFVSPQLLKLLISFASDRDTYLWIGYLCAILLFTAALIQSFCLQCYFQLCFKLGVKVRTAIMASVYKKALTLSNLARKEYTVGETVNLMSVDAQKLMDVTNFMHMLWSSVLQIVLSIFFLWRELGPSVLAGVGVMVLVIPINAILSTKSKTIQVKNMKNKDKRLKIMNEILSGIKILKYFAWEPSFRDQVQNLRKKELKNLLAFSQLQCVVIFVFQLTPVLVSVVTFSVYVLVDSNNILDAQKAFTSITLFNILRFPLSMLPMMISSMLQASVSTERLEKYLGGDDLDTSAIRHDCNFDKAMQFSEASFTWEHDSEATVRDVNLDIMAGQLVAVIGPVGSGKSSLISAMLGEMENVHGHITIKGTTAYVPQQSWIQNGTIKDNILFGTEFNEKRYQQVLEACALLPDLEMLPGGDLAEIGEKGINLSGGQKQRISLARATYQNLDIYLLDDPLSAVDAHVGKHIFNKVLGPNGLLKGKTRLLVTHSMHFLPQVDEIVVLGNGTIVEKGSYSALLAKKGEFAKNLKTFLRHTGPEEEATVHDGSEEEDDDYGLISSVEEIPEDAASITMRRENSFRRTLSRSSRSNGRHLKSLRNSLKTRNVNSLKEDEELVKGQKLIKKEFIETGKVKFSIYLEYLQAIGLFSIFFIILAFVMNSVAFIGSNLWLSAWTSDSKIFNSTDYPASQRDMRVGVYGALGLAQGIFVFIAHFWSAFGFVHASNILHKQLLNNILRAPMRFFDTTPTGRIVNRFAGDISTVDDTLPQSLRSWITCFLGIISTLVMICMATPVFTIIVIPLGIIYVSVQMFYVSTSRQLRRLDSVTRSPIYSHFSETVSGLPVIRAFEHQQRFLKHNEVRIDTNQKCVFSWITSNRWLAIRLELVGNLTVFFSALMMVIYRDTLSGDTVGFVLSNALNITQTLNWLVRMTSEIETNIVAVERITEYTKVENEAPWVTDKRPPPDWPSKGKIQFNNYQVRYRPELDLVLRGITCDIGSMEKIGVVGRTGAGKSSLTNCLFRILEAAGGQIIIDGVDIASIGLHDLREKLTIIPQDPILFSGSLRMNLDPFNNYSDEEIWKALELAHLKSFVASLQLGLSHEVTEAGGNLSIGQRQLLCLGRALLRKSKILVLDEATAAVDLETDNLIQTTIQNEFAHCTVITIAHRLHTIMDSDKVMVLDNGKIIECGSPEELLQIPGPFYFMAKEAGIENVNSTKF

[5] = target: T2, ATP-binding cassette sub-family C member 2 (Rattus norvegicus, UniProt Q63120); test: Stimulation of ATPase activity of rat Mrp2 assessed as inorganic phosphate
T2 sequence (Q63120 whole entry): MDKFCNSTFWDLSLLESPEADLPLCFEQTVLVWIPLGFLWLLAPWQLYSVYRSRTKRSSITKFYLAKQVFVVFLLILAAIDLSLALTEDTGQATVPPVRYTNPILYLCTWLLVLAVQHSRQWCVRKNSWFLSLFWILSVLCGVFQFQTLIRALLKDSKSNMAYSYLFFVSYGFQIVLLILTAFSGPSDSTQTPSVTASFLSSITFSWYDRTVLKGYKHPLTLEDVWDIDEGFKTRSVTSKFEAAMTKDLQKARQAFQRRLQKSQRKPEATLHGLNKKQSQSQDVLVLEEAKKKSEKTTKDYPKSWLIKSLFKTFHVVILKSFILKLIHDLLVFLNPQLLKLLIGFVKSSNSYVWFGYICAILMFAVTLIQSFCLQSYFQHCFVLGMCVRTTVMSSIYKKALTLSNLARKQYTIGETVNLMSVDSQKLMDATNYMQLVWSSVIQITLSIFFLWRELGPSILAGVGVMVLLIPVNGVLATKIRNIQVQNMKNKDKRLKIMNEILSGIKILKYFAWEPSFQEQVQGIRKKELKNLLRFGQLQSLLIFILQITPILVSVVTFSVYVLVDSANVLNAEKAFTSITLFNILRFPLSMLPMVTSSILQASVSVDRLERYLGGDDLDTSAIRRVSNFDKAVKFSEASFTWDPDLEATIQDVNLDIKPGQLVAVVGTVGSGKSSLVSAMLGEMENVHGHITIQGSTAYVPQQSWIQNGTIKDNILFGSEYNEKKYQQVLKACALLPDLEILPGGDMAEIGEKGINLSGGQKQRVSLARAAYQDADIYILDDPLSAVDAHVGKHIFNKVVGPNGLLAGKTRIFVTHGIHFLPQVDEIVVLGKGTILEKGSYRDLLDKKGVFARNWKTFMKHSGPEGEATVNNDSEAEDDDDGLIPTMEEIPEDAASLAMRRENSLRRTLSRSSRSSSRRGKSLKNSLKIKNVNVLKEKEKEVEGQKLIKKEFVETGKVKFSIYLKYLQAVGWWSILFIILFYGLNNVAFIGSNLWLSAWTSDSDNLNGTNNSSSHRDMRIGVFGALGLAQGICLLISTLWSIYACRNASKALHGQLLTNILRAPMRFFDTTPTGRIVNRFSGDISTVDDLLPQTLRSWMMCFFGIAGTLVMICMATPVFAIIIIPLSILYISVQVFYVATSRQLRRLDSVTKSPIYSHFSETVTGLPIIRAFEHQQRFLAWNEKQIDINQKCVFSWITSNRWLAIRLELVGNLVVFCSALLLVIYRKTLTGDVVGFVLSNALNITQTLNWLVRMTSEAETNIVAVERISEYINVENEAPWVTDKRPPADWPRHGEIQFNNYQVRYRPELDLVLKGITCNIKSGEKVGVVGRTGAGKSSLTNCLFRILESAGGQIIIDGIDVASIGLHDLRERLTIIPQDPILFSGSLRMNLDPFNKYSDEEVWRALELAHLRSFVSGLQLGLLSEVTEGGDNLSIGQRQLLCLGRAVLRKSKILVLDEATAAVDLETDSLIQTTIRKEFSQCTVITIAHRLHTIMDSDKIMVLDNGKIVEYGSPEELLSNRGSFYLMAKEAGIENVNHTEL

[6] = target: T2, ATP-binding cassette sub-family C member 2; test: Inhibition of ATPase activity of rat Mrp2 assessed as inorganic phosphate
Staphylococcus aureus [7] = test: Antimicrobial activity against methicillin-sensitive Staphylococcus aureus by broth microdilution/CLSI method; assay type: functional
Moraxella catarrhalis = test: Antimicrobial activity against Moraxella catarrhalis by broth microdilution/CLSI method; assay type: functional
[8] = Solubility of the compound; assay type: physicochemical
[9] = AUC in methicillin-sensitive Staphylococcus aureus ARC516 infected in neutropenic CD1 mouse thigh model at 30 mg/kg, ip q24; assay type: ADME, organism-based; parameters: dose 30 mg/kg, route intraperitoneal; conditions: in vivo
[10] = Percentage unbound in human plasma; assay type: ADME, cell-free
[11] = Clearance in dog at 10 mg/kg, iv; assay type: ADME, organism-based, Canis lupus familiaris; parameters: dose 10 mg/kg, route intravenous; conditions: plasma
Streptococcus pyogenes = test: Antimicrobial activity against Streptococcus pyogenes by broth microdilution/CLSI method; assay type: functional
Mus musculus [12] = test: fAUC in methicillin-sensitive Staphylococcus aureus ARC516 infected in neutropenic CD1 mouse thigh model at 30 mg/kg, ip q24; assay type: ADME, organism-based; parameters: dose 30 mg/kg, route intraperitoneal; conditions: in vivo
Escherichia coli [13] = test: Antimicrobial activity against Escherichia coli tolC- by broth microdilution/CLSI method; assay type: functional
Staphylococcus aureus [14] = test: Antimicrobial activity against methicillin, quinolone-resistant Staphylococcus aureus by broth microdilution/CLSI method; assay type: functional
[15] = Dissociation constant, pKa of the compound; assay type: physicochemical
Staphylococcus aureus [16] = test: Antibacterial activity against methicillin-sensitive Staphylococcus aureus ARC516 infected in ip dosed neutropenic CD1 mouse thigh model assessed as decrease in bacterial viable counts treated for q24; assay type: functional; conditions: ARC516, Thigh muscle
[17] = Clearance in CD1 mouse at 10 mg/kg, iv; assay type: ADME, organism-based; parameters: dose 10 mg/kg, route intravenous; conditions: in vivo
[18] = Percentage unbound in mouse plasma; assay type: ADME, cell-free
[19] = Bioavailability in dog at 10 mg/kg, iv; assay type: ADME, organism-based, Canis lupus familiaris; conditions: plasma
DNA gyrase subunit B = DNA gyrase subunit B (Staphylococcus aureus, UniProt P0A0K8); test: Inhibition of ATPase activity of Staphylococcus aureus GyrB
DNA gyrase subunit B, sequence (P0A0K8 whole entry): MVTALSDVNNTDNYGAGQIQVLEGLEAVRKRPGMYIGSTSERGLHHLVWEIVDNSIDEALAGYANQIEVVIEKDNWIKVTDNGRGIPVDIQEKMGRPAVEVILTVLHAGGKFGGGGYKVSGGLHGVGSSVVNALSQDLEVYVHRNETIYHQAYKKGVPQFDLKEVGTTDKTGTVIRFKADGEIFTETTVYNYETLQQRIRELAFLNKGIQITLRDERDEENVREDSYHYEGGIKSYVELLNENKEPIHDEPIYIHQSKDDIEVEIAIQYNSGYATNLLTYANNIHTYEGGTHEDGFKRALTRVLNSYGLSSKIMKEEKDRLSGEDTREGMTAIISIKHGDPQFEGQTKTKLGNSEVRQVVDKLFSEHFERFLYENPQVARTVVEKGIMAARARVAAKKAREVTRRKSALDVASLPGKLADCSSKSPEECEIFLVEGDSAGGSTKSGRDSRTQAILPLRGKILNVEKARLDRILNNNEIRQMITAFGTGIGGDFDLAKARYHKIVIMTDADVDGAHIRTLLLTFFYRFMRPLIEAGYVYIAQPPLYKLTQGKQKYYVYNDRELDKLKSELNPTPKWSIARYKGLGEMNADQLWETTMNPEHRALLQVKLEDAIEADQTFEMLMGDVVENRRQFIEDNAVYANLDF
Method in brief: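 IC50 was determined against S. aureus GyrB in the routine screening assay. The enzyme concentration limits resolution below 10 nM.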

[20] = Percentage unbound in dog plasma; assay type: ADME, cell-free, Canis lupus familiaris
[21] = Bioavailability in CD1 mouse at 10 mg/kg, […]; assay type: ADME, organism-based; conditions: in vivo
[22] = Clearance in rat at 10 mg/kg, iv; assay type: ADME, organism-based; parameters: dose 10 mg/kg, route intravenous; conditions: in vivo
Staphylococcus aureus [23] = test: Antibacterial activity against methicillin-sensitive Staphylococcus aureus ARC516 infected in neutropenic CD1 mouse thigh model assessed as decrease in bacterial viable counts at 30 mg/kg, ip q24; assay type: functional; conditions: route intraperitoneal
Escherichia coli [24] = test: Antimicrobial activity against wild-type Escherichia coli Eco523 by broth microdilution/CLSI method; assay type: functional
[25] = target: T1, ATP-binding cassette sub-family C member 2; test: Inhibition of ATPase activity of human MRP2 assessed as inorganic phosphate
[26] = Ratio of MIC for methicillin, quinolone-resistant Staphylococcus aureus to fraction unbound in human plasma; assay type: ADME
[27] = Clearance in TR-negative Wistar rat at 10 mg/kg, iv; assay type: ADME, organism-based; parameters: dose 10 mg/kg, route intravenous; conditions: in vivo
[28] = Clearance in Wistar rat at 10 mg/kg, iv; assay type: ADME, organism-based; parameters: dose 10 mg/kg, route intravenous; conditions: in vivo
Mus musculus [29] = test: fAUC in methicillin-sensitive Staphylococcus aureus ARC516 infected in neutropenic CD1 mouse thigh model at 30 mg/kg, ip q6; assay type: ADME, organism-based; parameters: dose 30 mg/kg, route intraperitoneal; conditions: in vivo
Staphylococcus aureus [30] = test: Antibacterial activity against methicillin-sensitive Staphylococcus aureus ARC516 infected in neutropenic CD1 mouse thigh model assessed as decrease in bacterial viable counts at 30 mg/kg, ip q6; assay type: functional; conditions: route intraperitoneal
Method in brief: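 Read-out is viable CFU recovered from the infected thigh after treatment. The change is expressed as log CFU relative to the bacterial burden at the start of treatment (the pre-treatment inoculum). Untreated infected controls are run in parallel and counted over the same infection-to-treatment interval.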

[31] = AUC in methicillin-sensitive Staphylococcus aureus ARC516 infected in neutropenic CD1 mouse thigh model at 30 mg/kg, ip q6; assay type: ADME, organism-based; parameters: dose 30 mg/kg, route intraperitoneal; conditions: in vivo
Staphylococcus aureus [32] = test: Antibacterial activity against methicillin-sensitive Staphylococcus aureus ARC516 infected in ip dosed neutropenic CD1 mouse thigh model assessed as decrease in bacterial viable counts treated for q6; assay type: functional; conditions: ARC516, Thigh muscle
[33] = Haemophilus influenzae, read-out: MIC
[34] = Streptococcus pneumoniae, read-out: MIC
[35] = Staphylococcus aureus, read-out: MIC
[36] = Moraxella catarrhalis, read-out: MIC
[37] = Escherichia coli, read-out: MIC
[38] = Escherichia coli, Eco523, read-out: MIC

Row | SMILES | bioavailability [1] [%] | MIC (Haemophilus influenzae; [33]) [µg/mL] | MIC (Streptococcus pneumoniae; [34]) [µg/mL] | fraction unbound [2] | EC50 [4] [µM] | EC50 [5] [µM] | IC50 [6] [µM] | MIC (Staphylococcus aureus [7]; [35]) [µg/mL] | MIC (Moraxella catarrhalis; [36]) [µg/mL] | fraction unbound [10] | clearance [11] [mL/min/kg] | MIC (Streptococcus pyogenes) [µg/mL] | MIC (Escherichia coli [13]; [37]) [µg/mL] | MIC (Staphylococcus aureus [14]; [35]) [µg/mL] | pKa [15] | clearance [17] [mL/min/kg] | fraction unbound [18] | IC50 (DNA gyrase subunit B) [nM] | fraction unbound [20] | clearance [22] [mL/min/kg] | also measured
1 | CO[C@H]1CN(c2nc(-c3ncnn3C)c(C(=O)O)s2)CC[C@H]1NC(=O)c1[nH]c(C)c(Cl)c1Cl | 65 | 0.12 (≈ 0.233 µM) | 0.007 (≈ 0.0136 µM) | 0.088 | 140 | 110 | > 200 | 0.063 (≈ 0.122 µM) | 0.026 (≈ 0.0505 µM) | 0.032 | 1.6 | 0.016 (≈ 0.0311 µM) | 0.46 (≈ 0.894 µM) | 0.04 (≈ 0.0778 µM) | 4.5 | 7.4 | 0.097 | < 10 | 0.2 | 17 | logD [3]: 0.15; solubility [8]: 630 µM (≈ 324 µg/mL); AUC [9]: 204 µg·h/mL; fAUC (Mus musculus [12]): 19.8 µg·h/mL; MIC (Staphylococcus aureus [16]): 0.03 µg/mL (≈ 0.0583 µM); bioavailability [19]: 70%; bioavailability [21]: 74%; deltalog10CFU (Staphylococcus aureus [23]): 1.54; MIC (Escherichia coli [24]; [38]): 32 µg/mL (≈ 62.2 µM); IC50 [25]: > 200 µM; Ratio [26]: 1.25
2 | CO[C@H]1CN(c2ncc(C(=O)O)s2)CC[C@H]1NC(=O)c1[nH]c(C)c(Cl)c1Cl | 6.7 |  |  |  | 71 | 38 | > 200 |  |  | 0.071 | 26 |  |  |  | 3.6 | 99 |  | < 10 | 0.22 | 52 | MIC (Haemophilus influenzae): 0.18 µg/mL (≈ 0.415 µM); MIC (Streptococcus pneumoniae): 0.016 µg/mL (≈ 0.0369 µM); clearance [27]: 9.1 mL/min/kg; MIC (Staphylococcus aureus [7]): 0.32 µg/mL (≈ 0.738 µM); MIC (Moraxella catarrhalis): 0.031 µg/mL (≈ 0.0715 µM); MIC (Escherichia coli [13]): 0.18 µg/mL (≈ 0.415 µM); MIC (Staphylococcus aureus [14]): 0.5 µg/mL (≈ 1.15 µM); MIC (Escherichia coli [24]): 64 µg/mL (≈ 148 µM); clearance [28]: 34 mL/min/kg; IC50 [25]: > 200 µM; Ratio [26]: 7
3 | CO[C@H]1CN(c2nc(-c3ncccn3)c(C(=O)O)s2)CC[C@H]1NC(=O)c1[nH]c(C)c(Cl)c1Cl | 100 | 0.2 (≈ 0.391 µM) | 0.008 (≈ 0.0156 µM) | 0.19 |  |  |  | 0.09 (≈ 0.176 µM) | 0.031 (≈ 0.0606 µM) | 0.096 | 1.9 | 0.016 (≈ 0.0313 µM) | 0.5 (≈ 0.978 µM) | 0.12 (≈ 0.235 µM) | 5.2 | 22 | 0.18 | < 10 | 0.24 | 34 | clearance [27]: 9.3 mL/min/kg; logD [3]: 0.54; fAUC (Mus musculus [29]): 6.7 µg·h/mL; deltalog10CFU (Staphylococcus aureus [30]): -1.57; solubility [8]: 350 µM (≈ 179 µg/mL); bioavailability [19]: 100%; AUC [31]: 37600 ng·h/mL; bioavailability [21]: 100%; MIC (Staphylococcus aureus [32]): 0.06 µg/mL (≈ 0.117 µM); MIC (Escherichia coli [24]; [38]): 23 µg/mL (≈ 45 µM); clearance [28]: 18 mL/min/kg; Ratio [26]: 1.25
4 | Cc1[nH]c(C(=O)NC2CCN(c3ncc(C(=O)O)s3)CC2)c(Cl)c1Cl | 6.7 | 0.5 (≈ 1.24 µM) | 0.81 (≈ 2.01 µM) | 0.086 | 145 | 27 | > 200 | 11 (≈ 27.3 µM) | 2.2 (≈ 5.46 µM) |  | 3 | 0.79 (≈ 1.96 µM) | 0.22 (≈ 0.546 µM) | 13 (≈ 32.2 µM) | 3.4 | 15.5 | 0.089 | 62 | 0.12 |  | clearance [27]: 20 mL/min/kg; MIC (Escherichia coli [24]; [38]): > 64 µg/mL; clearance [28]: 78 mL/min/kg; IC50 [25]: > 200 µM
5 | COCCNC(=O)c1nc(N2CC[C@@H](NC(=O)c3[nH]c(C)c(Cl)c3Cl)[C@@H](OC)C2)sc1C(=O)O | 34 | 0.15 (≈ 0.281 µM) | 0.018 (≈ 0.0337 µM) | 0.038 | > 200 | > 200 | 78 | 0.078 (≈ 0.146 µM) | 0.17 (≈ 0.318 µM) | 0.027 | 3 | 0.017 (≈ 0.0318 µM) | 0.62 (≈ 1.16 µM) | 0.089 (≈ 0.167 µM) | 4.4 | 57 | 0.0585 | < 10 | 0.082 | 9.5 | clearance [27]: 1.5 mL/min/kg; logD [3]: 1.2; solubility [8]: 880 µM (≈ 470 µg/mL); bioavailability [19]: 100%; bioavailability [21]: 57%; MIC (Escherichia coli [24]; [38]): 24 µg/mL (≈ 44.9 µM); clearance [28]: 2.1 mL/min/kg; IC50 [25]: 100 µM; Ratio [26]: 3.3
